Assay [1] relates to Lepidium sativum. The assay is described as follows: In vitro root inhibition activity measured using seedlings of Lepidium sativum, and relative potency expressed with respect to streptonigrin. The class given is functional. In outline: (§1)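 Cress (L. sativum) seeds soaked in water 15–20 min, germinated on 0.6% agar at 27 °C in the dark for 24 h until radicles were ca. 1 cm. DMSO solutions (2000–40 μg/mL stocks, 200 μL per 20 mL agar) were set in 0.6% agar; DMSO-only controls. Eight seedlings per plate, 24 h at 27 °C in the dark. New root growth measured, duplicate runs (16 seedlings). %I = 1 − (T/C) × 100; probit analysis and linear regression gave I50.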

Assay [2] concerns Bacillus subtilis. Nature of the assay: In vitro antibacterial activity against Bacillus subtilis. The class given is functional.
Assay [3] relates to Bacillus subtilis. The assay is described as follows: In vitro antibacterial activity measured against Bacillus subtilis and relative potency expressed with respect to streptonigrin. The class given is functional. In short, it runs like this:
(§2)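 Agar disc-diffusion plates seeded with B. subtilis spores, six discs per plate, incubated at 37 °C for 20 h. Zones of inhibition measured and averaged over four replicates. Zone diameter varied linearly with log concentration. Slopes were fitted by regression, with standard errors of the slope calculated.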

The test system of assay [4] is Lepidium sativum. Nature of the assay: In vitro root inhibition activity using seedlings of Lepidium sativum. It counts as functional, organism-based. In short, it runs like this:
as §1

Assay [5] concerns Bacillus subtilis. The assay is described as follows: Antibacterial activity against Bacillus subtilis and values were expressed as standard error for slope. The class given is functional. In short, it runs like this: as §2

Each structure is given as a SMILES string. In brackets after ≈: the same amount, converted by molar mass.

As usually defined, the MIC is the smallest concentration in the dilution series that meets the test's criterion for growth inhibition. Higher therefore signals a need for much substance. Turning to `COC1=C(N)C(=O)c2c(ccnc2-c2cccc([N+](=O)[O-])c2)C1=O`, the Relative potency was 1.96 in the assay on Lepidium sativum [1] and 0.26 with Bacillus subtilis [3]. Moreover, the MIC in the assay with Bacillus subtilis [2] was found to be 5.2 µM (≈ 1.69 µg/mL). Further, the I50 in the assay with Lepidium sativum [4] was determined as 6.43 nM ml-1. Moreover, the Slope with Bacillus subtilis [5] turned out to be 4.93.
On to `COC1=C(N)C(=O)c2nc(-c3ccccn3)ccc2C1=O`, for which the Relative potency with Lepidium sativum [1] was 1.37; in the assay with Bacillus subtilis [3], 0.1. Also, the MIC in the assay on Bacillus subtilis [2] worked out at 14.1 µM (≈ 3.97 µg/mL). Also, the I50 in the assay on Lepidium sativum [4] came out at 9.18 nM ml-1. In the assay with Bacillus subtilis [5], this compound had a Slope of 10.23.
On the same counts, the results for `COC1=C(N)C(=O)c2c(ccnc2-c2ccc(N)cc2)C1=O` are 0.82, 0.04, 35.8 µM (≈ 10.6 µg/mL), 15.49 nM ml-1 and 12.64.
On the same counts, the results for `C/N=C1\C(=O)c2ccnc(-c3ccccc3[N+](=O)[O-])c2C(O)=C1Br` are 1.3, 0.2, 6.76 µM (≈ 2.62 µg/mL), 10 nM ml-1 and 5.21.
The like results for `COC1=C(N)C(=O)c2c(ccnc2Cc2ccccc2)C1=O` were, in that order, 0.92, 0.09, 16 µM (≈ 4.71 µg/mL), 13.7 nM ml-1 and 11.31.
Regarding `C/N=C1\C(=O)c2ccnc(Cc3ccccc3)c2C(O)=C1Br`, the Relative potency in the assay on Lepidium sativum [1] amounted to 0.42; in the assay on Bacillus subtilis [3], 0.09. The compound further showed an MIC in the assay on Bacillus subtilis [2] of 16 µM (≈ 5.72 µg/mL). In the assay on Lepidium sativum [4], the I50 is reported as 30.05 nM ml-1. Further, in the assay with Bacillus subtilis [5], the Slope was determined as 11.31.
For `COC1=C(N)C(=O)c2c(ccnc2-c2ccc([N+](=O)[O-])cc2)C1=O`, the Relative potency with Lepidium sativum [1] is 1.34. This compound also came in with an I50 in the assay on Lepidium sativum [4] of 9.41 nM ml-1.
Regarding `COC1=C(N)C(=O)c2nc(-c3nc(C(=O)O)c(C)cc3N)ccc2C1=O`, the Relative potency in the assay with Lepidium sativum [1] is given as 2.3; in the assay on Bacillus subtilis [3], 5.48. The MIC against Bacillus subtilis [2] was 0.25 µM (≈ 0.0886 µg/mL). Moreover, the I50 in the assay with Lepidium sativum [4] came out at 5.5 nM ml-1. The compound also returned a Slope in the assay with Bacillus subtilis [5] of 4.75.
Take `COC1=C(N)C(=O)c2c(ccnc2-c2ccccc2)C1=O`: the Relative potency in the assay on Lepidium sativum [1] came out at 1.12; with Bacillus subtilis [3], 0.05. For the same compound, in the assay with Bacillus subtilis [2], the MIC was found to be 27.2 µM (≈ 7.62 µg/mL). The I50 in the assay with Lepidium sativum [4] is given as 11.25 nM ml-1. Also, the Slope in the assay with Bacillus subtilis [5] is 14.78.
With `COC1=C(N)C(=O)c2c(ccnc2-c2ccccc2[N+](=O)[O-])C1=O`, the Relative potency in the assay on Lepidium sativum [1] was determined as 2.09; in the assay on Bacillus subtilis [3], 0.15. The compound further yielded an MIC in the assay on Bacillus subtilis [2] of 9 µM (≈ 2.93 µg/mL). This compound also displayed an I50 with Lepidium sativum [4] of 6.03 nM ml-1. The same compound showed a Slope in the assay with Bacillus subtilis [5] of 10.3.
On the same counts, the results for `COC1=C(N)C(=O)c2c(ccnc2-c2cccc(N)c2)C1=O` are 0.57, 0.04, 33.4 µM (≈ 9.86 µg/mL), 22.37 nM ml-1 and 11.7.
Take `COC1=C(N)C(=O)c2c(ccnc2-c2ccccc2N)C1=O`: the Relative potency in the assay with Lepidium sativum [1] stood at 0.19; with Bacillus subtilis [3], 0.08. This compound registered an MIC against Bacillus subtilis [2] of 17.2 µM (≈ 5.08 µg/mL). The compound further came in with an I50 with Lepidium sativum [4] of 65 nM ml-1. In the assay with Bacillus subtilis [5], this compound had a Slope of 9.2.
On the same counts, the results for `COC1=C(N)C(=O)c2c(ccnc2-c2ccccn2)C1=O` are 0.99, 0.03, 39.3 µM (≈ 11.1 µg/mL), 12.7 nM ml-1 and 12.37.
Take `COC1=C(N)C(=O)c2nc(-c3nc(C(=O)O)c(C)c(-c4ccc(OC)c(OC)c4O)c3N)ccc2C1=O` [STREPTONIGRIN]: the Relative potency with Lepidium sativum [1] and in the assay on Bacillus subtilis [3] was 1 throughout. In addition, in the assay with Bacillus subtilis [2], it took 1.37 µM (≈ 0.694 µg/mL) to inhibit growth (MIC). In the assay on Lepidium sativum [4], the I50 is 12.65 nM ml-1. The compound also registered a Slope in the assay with Bacillus subtilis [5] of 5.51.

The values above are taken from ChEMBL document CHEMBL1125263, “Streptonigrin and related compounds. 5. Synthesis and evaluation of some isoquinoline analogues” (J Med Chem, 1991).
